{"data": "Results from different studies", "target": "Serine/threonine-protein kinase PAK 5 (PAK5, Homo sapiens, UniProt Q9P286)", "note": "Lines come from different studies, so protocols differ."}
{"SMILES": "COc1ccnn2ncc(-c3ccnc(N(C)C)n3)c12", "test": "binding", "conditions": "1 µM", "remaining binding": "94%"}
{"SMILES": "Cc1cnc(Nc2ccc(C(=O)N3CCC(N4CCCC4)CC3)cc2)nc1-c1cc2ccccc2s1", "test": "binding, competition with immobilised ligand", "conditions": "1 µM", "remaining binding": "68%"}
{"SMILES": "CN(C)c1nccc(-c2cnn3ncccc23)n1", "test": "binding", "conditions": "1 µM", "remaining binding": "92%"}
{"SMILES": "COc1ccc2c(c1)O[C@H](c1ccc(OC)c(OC)c1)C[C@@H]2NC(=O)C1(c2ccc3c(c2)OC(F)(F)O3)CC1", "test": "cell-free assay, competition with immobilised ligand", "conditions": "1 µM", "remaining binding": "100%"}
{"SMILES": "CNC(=O)[C@@H]1CC[C@@H](n2c(-c3ccc4cnccc4c3)nc3ccc(C(=O)NCc4cccc(C(N)=O)c4)cc32)C1", "test": "binding, competition with immobilised ligand", "conditions": "1 µM", "remaining binding": "100%"}
{"SMILES": "CS(=O)(=O)N1CCCC(NC(=O)[C@H](CCC2CCCCC2)NC(=O)c2ccc(CNc3ncnc4c3nnn4-c3ccccc3)cc2)C1 (stereo partly drawn)", "test": "cell-free assay, competition with immobilised ligand", "conditions": "0.1 µM", "remaining binding": "100%"}
{"SMILES": "C[C@@H]1CCN(c2nccc(-c3cnn4ncccc34)n2)C1", "test": "binding", "conditions": "1 µM", "remaining binding": "90%"}
{"SMILES": "O=C(NCC1CCOCC1)c1n[nH]cc1NC(=O)c1c(F)cccc1F", "test": "binding, competition with immobilised ligand", "conditions": "1 µM", "remaining binding": "79%"}
{"SMILES": "Cc1cnn2ncc(-c3ccnc(N(C)C)n3)c2c1", "test": "binding", "conditions": "1 µM", "remaining binding": "0%"}
{"SMILES": "C[C@@H](c1ccc(-n2cnc3c(N)ncnc32)cc1)N1CCc2nn(C)c(Cc3ccccc3)c2C1=O", "test": "binding, competition with immobilised ligand", "conditions": "0.1 µM", "remaining binding": "69%"}
{"SMILES": "O=C(NCCCN1CCOCC1)c1ccc(Nc2ncc(Cl)c(-c3ccc(Cl)s3)n2)cc1", "test": "binding, competition with immobilised ligand", "conditions": "1 µM", "remaining binding": "73%"}
{"SMILES": "C[C@@]1(Cc2ccc(C#N)cc2)C(=O)N(c2cc(Cl)cc(Cl)c2)c2ncc(C(=O)NC3(c4nc(C5CCC5)no4)CC3)n21", "test": "cell-free assay, competition with immobilised ligand", "conditions": "1 µM", "remaining binding": "100%"}
{"SMILES": "CCN1CCN(Cc2ccc(C(=O)Nc3ccc(C)c(Oc4ccc5c(c4)CC(=O)N5)c3)cc2C(F)(F)F)CC1", "test": "binding, competition with immobilised ligand", "conditions": "1 µM", "remaining binding": "86%"}
{"SMILES": "CN(C)c1ncnc(-c2ccc3nc(Nc4cc(CN5CCN(C(=O)CC(F)(F)F)CC5)ccn4)[nH]c3c2)c1Cl", "test": "cell-free assay, competition with immobilised ligand", "conditions": "1 µM", "remaining binding": "85%"}
{"SMILES": "CN(c1nccc(-c2cnn3ncccc23)n1)C1CC1", "test": "binding", "conditions": "1 µM", "remaining binding": "100%"}
{"SMILES": "CC1=C(C#N)C(c2ccc3c(c2)c(NC(=O)c2ccccc2C)nn3C)C(C#N)=C(C)N1", "test": "cell-free assay, competition with immobilised ligand", "conditions": "1 µM", "remaining binding": "100%"}
{"SMILES": "O=C(c1ccc(Nc2ncc(Cl)c(-c3ccc(Cl)s3)n2)cc1)N1CCC(N2CCCC2)CC1", "test": "binding, competition with immobilised ligand", "conditions": "1 µM", "remaining binding": "58%"}
{"SMILES": "COc1cnc(Nc2cccc(S(N)(=O)=O)c2)nc1N1CCN(c2ccccc2)C(=O)C1", "test": "binding, competition with immobilised ligand", "conditions": "1 µM", "remaining binding": "82%"}
{"SMILES": "N[C@@H]1CCN(c2nccc(-c3cnn4ncccc34)n2)C1", "test": "binding", "conditions": "1 µM", "remaining binding": "78%"}
{"SMILES": "O=C(NCCCC1CCCCC1)c1ccc(CNC(=O)c2cnn(-c3ccccc3)c2C(F)(F)F)cc1", "test": "cell-free assay, competition with immobilised ligand", "conditions": "0.1 µM", "remaining binding": "100%"}
{"SMILES": "FC(F)(F)Oc1cccc(-c2cnc3ccc(-c4ccncc4)nn23)c1", "test": "cell-free assay, competition with immobilised ligand", "conditions": "5 µM", "remaining binding": "43%"}
